Source: ChEMBL document CHEMBL5029174, “Discovery of structurally distinct tricyclic M4 positive allosteric modulator (PAM) chemotypes - Part 2” (Bioorg Med Chem Lett, 2021)

Assays:
[1] = molecular target: T1, Muscarinic acetylcholine receptor M4 (Homo sapiens) (UniProt P08173); assay: Positive allosteric modulation of human muscarinic acetylcholine M4/Gqi5 receptor expressed in CHO cells in presence of acetylcholine at EC20 concentration by calcium mobilization assay relative to control; format: functional, cell-based
T1 sequence (whole entry): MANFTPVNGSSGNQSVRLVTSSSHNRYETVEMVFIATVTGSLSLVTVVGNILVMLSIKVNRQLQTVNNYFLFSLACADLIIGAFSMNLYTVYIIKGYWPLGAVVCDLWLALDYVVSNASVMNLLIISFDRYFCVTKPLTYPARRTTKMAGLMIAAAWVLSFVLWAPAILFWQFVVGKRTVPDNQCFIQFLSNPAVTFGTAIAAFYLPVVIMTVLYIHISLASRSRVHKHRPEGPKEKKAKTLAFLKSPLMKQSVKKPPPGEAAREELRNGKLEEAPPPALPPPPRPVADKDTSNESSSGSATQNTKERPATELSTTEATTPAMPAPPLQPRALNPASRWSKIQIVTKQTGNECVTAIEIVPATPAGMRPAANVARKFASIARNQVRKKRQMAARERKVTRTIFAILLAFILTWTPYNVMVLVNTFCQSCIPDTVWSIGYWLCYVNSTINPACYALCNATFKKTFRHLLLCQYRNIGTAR
Outline: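 CHO cells stably expressing human M4 with a chimeric Gq protein were tested by calcium mobilization in the presence of an EC20 fixed concentration of acetylcholine. EC50 values come from concentration-response curves. Efficacy is given as % of the maximal acetylcholine response. Each value is n = 1 independent experiment run in triplicate.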

[2] = molecular target: T2, Muscarinic acetylcholine receptor M4 (Homo sapiens, UniProt P08173); assay: Positive allosteric modulation of human muscarinic acetylcholine M4/Gqi5 receptor expressed in CHO cells in presence of acetylcholine at EC20 concentration by calcium mobilization assay; format: functional, cell-based
T2 sequence (P08173 whole entry): T1 sequence (whole entry)

[3] = Brain to plasma partition coefficient, Kp of the compound in Sprague-Dawley rat at 0.2 mg/kg, iv measured at […]; format: ADME, organism-based; conditions: time 0.25 hrs
[4] = Intrinsic clearance in rat liver microsomes; conditions: read-out: CLH
[5] = Intrinsic clearance in human liver microsomes; conditions: read-out: CLH
[6] = filed as positive allosteric modulator

Q: For Cc1cc(C)c2c(n1)sc1c(OCc3ccc(C(C)(C)O)cc3)ncnc12, which %max [1, 6] is on record?
A: Its %max is 40%.

Q: And the EC50 ([2]; read-out: EC50)?
A: Its EC50 is 8.74 µM.

Q: For Cc1cc(C)c2c(n1)sc1c(C3CCOCC3)ncnc12, which %max [1, 6] is on record?
A: The %max was 99%.

Q: What about the EC50 ([2]; read-out: EC50) of the same compound?
A: Its EC50 is 0.152 µM.

Q: Which %max [1, 6] does the source give for Cc1cc(C)c2c(n1)oc1c(NC3CC3)ncnc12 here?
A: Its %max is 64%.

Q: Which results are given for Cc1cc(C)c2c(n1)sc1c(NCc3ccc(-n4ccnc4)nc3)ncnc12?
A: %max [1]: 34%; EC50 ([2]; read-out: EC50): 1.56 µM

Q: Which EC50 ([2]; cho) does the source give for Cc1cc(C)c2c(n1)sc1c(NCc3ccc(F)c(Cl)c3)ncnc12 here?
A: Its EC50 is “Not Active”.

Q: For Cc1cc(C)c2c(n1)sc1c(NC3CN(c4ncc(C(F)(F)F)cn4)C3)nccc12, which %max [1, 6] is on record?
A: The %max was 80%.

Q: With Cc1cc(C)c2c(n1)sc1c(NC3CCC3)ncnc12 as the compound, how does the %max [1, 6] read?
A: The %max was 76%.

Q: With Cc1cc(C)c2c(n1)sc1c(NCc3cnc(C)nc3)ncnc12 as the compound, how does the %max [1, 6] read?
A: The %max was 54%.

Q: For Cc1cc(C)c2c(n1)oc1c(NCc3ccc(C(C)(C)O)cc3)ncnc12, which EC50 ([2]; cho) is on record?
A: Its EC50 is “Not Active”.

Q: Which EC50 ([2]; cho) does the source give for Cc1cc(C)c2c(n1)sc1c(C3CCN(CC4CC4)CC3)ncnc12 here?
A: The EC50 was “Not Active”.

Q: With Cc1cc(C)c2c(n1)sc1c(NCc3ccc(C(F)(F)F)cn3)ncnc12 as the compound, how does the EC50 ([2]; cho) read?
A: Its EC50 is “Not Active”.

Q: Which %max [1, 6] does the source give for Cc1cc(C)c2c(n1)sc1c(N3CC(F)(F)C3)ncnc12 here?
A: The %max was 69%.

Q: Which %max [1, 6] does the source give for Cc1cc(C)c2c(n1)sc1c(NC3CN(c4ncc(C(F)(F)F)cn4)C3)ncnc12 here?
A: The %max was 52%.

Q: For Cc1cc(C)c2c(n1)sc1c(NC3CC(c4ccncc4)C3)ncnc12 (stereo not given), which %max [1, 6] is on record?
A: The %max was 67%.

Q: And the EC50 ([2]; read-out: EC50)?
A: Its EC50 is 0.341 µM.

Q: Which %max [1, 6] does the source give for Cc1cc(C)c2c(n1)sc1c(NCc3ccc(C(C)(C)O)cc3)ncnc12 here?
A: Its %max is 76%.

Q: What does the source list for Cc1cc(C)c2c(n1)sc1c(NCc3ccc(CN4CCOCC4)cc3)ncnc12?
A: %max [1, 6]: 47%; EC50 ([2]; read-out: EC50): 1.11 µM

Q: For Cc1cc(C)c2c(n1)sc1c(N(C)C)nccc12, which %max [1, 6] is on record?
A: Its %max is 82%.

Q: For COc1ccc(C2CC2Nc2ncnc3c2sc2nc(C)cc(C)c23)cc1 (stereo not given), which %max [1, 6] is on record?
A: The %max was 61%.

Q: What does the source list for Cc1cc(C)c2c(n1)sc1c(NCc3ccc(OC(F)F)cc3)ncnc12?
A: %max [1, 6]: 45%; EC50 ([2]; read-out: EC50): 4.01 µM

Q: With Cc1cc(C)c2c(n1)sc1c(NCc3ccc(OC(F)(F)F)cc3)ncnc12 as the compound, how does the EC50 ([2]; cho) read?
A: Its EC50 is “Not Active”.

Q: For Cc1cc(C)c2c(n1)oc1c(NC3CCC3)ncnc12, which %max [1, 6] is on record?
A: Its %max is 44%.

Q: With Cc1cc(C)c2c(n1)sc1c(N3CC4CC4C3)ncnc12 (stereo not given) as the compound, how does the %max [1, 6] read?
A: The %max was 75%.

Q: For Cc1cc(C)c2c(n1)sc1c(NCc3ccc4c(n3)CCC4)ncnc12, which %max [1] is on record?
A: The %max was 30%.

Q: What about the EC50 ([2]; read-out: EC50) of the same compound?
A: The EC50 was 2.56 µM.

Q: For Cc1cc(C)c2c(n1)oc1c(NC3CN(c4cc(Cl)ncc4Cl)C3)ncnc12, which %max [1, 6] is on record?
A: Its %max is 49%.

Q: For Cc1cc(C)c2c(n1)sc1c(C3CCN(C(=O)C4CC4)CC3)ncnc12, which %max [1, 6] is on record?
A: The %max was 62%.

Q: With Cc1cc(C)c2c(n1)sc1c(NC3CCC3)nccc12 as the compound, how does the %max [1, 6] read?
A: The %max was 90%.

Q: And the Kp [3]?
A: The Kp was 10.4.

Q: And the predicted hepatic clearance [4]?
A: The predicted hepatic clearance was 69 mL/min/kg.

Q: What about the predicted hepatic clearance [5] of the same compound?
A: Its predicted hepatic clearance is 20 mL/min/kg.

Q: For Cc1cc(C)c2c(n1)sc1c(NCc3ccc4sccc4c3)ncnc12, which EC50 ([2]; cho) is on record?
A: The EC50 was “Not Active”.

Q: With Cc1cc(C)c2c(n1)oc1c(NC3CN(c4ncc(C(F)(F)F)cn4)C3)ncnc12 as the compound, how does the EC50 ([2]; cho) read?
A: Its EC50 is “Not Active”.

Q: With Cc1cc(C)c2c(n1)sc1c(C3CCN(c4cncc(F)c4)CC3)ncnc12 as the compound, how does the EC50 ([2]; cho) read?
A: The EC50 was “Not Active”.

Q: Which %max [1, 6] does the source give for COc1ccc(CNc2nccc3c2sc2nc(C)cc(C)c23)cc1F here?
A: Its %max is 90%.

Q: For Cc1cc(C)c2c(n1)sc1c(C3CCNCC3)ncnc12, which %max [1, 6] is on record?
A: Its %max is 44%.

Q: For Cc1cc(C)c2c(n1)sc1c(NCc3ncc(F)cn3)ncnc12, which %max [1] is on record?
A: The %max was 30%.

Q: And the EC50 ([2]; read-out: EC50)?
A: The EC50 was > 10 µM.

Q: Which EC50 ([2]; cho) does the source give for Cc1cc(C)c2c(n1)oc1c(N3CCCC3)ncnc12 here?
A: The EC50 was “Not Active”.

Q: Which results are given for Cc1cc(C)c2c(n1)sc1c(N3CCCC3)nccc12?
A: %max [1, 6]: 98%; Kp [3]: 37.1; predicted hepatic clearance [4]: 68 mL/min/kg; predicted hepatic clearance [5]: 19 mL/min/kg

Q: For Cc1cc(C)c2c(n1)sc1c(C3CCCCC3)ncnc12, which %max [1, 6] is on record?
A: The %max was 71%.

Q: For Cc1cc(C)c2c(n1)sc1c(NC3CCCC3)nccc12, which %max [1, 6] is on record?
A: Its %max is 71%.

Q: With Cc1ccc(CNc2ncnc3c2sc2nc(C)cc(C)c23)c(F)c1 as the compound, how does the EC50 ([2]; cho) read?
A: The EC50 was “Not Active”.

Q: With Cc1cc(C)c2c(n1)sc1c(NCc3ccc4c(c3)COC4)ncnc12 as the compound, how does the %max [1, 6] read?
A: The %max was 41%.

Q: What about the EC50 ([2]; read-out: EC50) of the same compound?
A: The EC50 was 1.14 µM.

Q: Which %max [1, 6] does the source give for Cc1cc(C)c2c(n1)sc1c(C3CC3)ncnc12 here?
A: Its %max is 62%.

Q: For COc1ccc(CNc2ncnc3c2oc2nc(C)cc(C)c23)cc1F, which EC50 ([2]; cho) is on record?
A: Its EC50 is “Not Active”.

Q: What does the source list for Cc1cc(C)c2c(n1)sc1c(NCc3ccc(S(C)(=O)=O)cc3)ncnc12?
A: %max [1, 6]: 42%; Kp [3]: 0.45; predicted hepatic clearance [4]: 50 mL/min/kg; predicted hepatic clearance [5]: 12 mL/min/kg

Q: For Cc1cc(C)c2c(n1)sc1c(-c3nccs3)ncnc12, which %max [1, 6] is on record?
A: The %max was 62%.

Q: Which results are given for Cc1cc(C)c2c(n1)sc1c(N3CCC3)ncnc12?
A: %max [1, 6]: 59%; Kp [3]: 6.49; predicted hepatic clearance [4]: 64 mL/min/kg; predicted hepatic clearance [5]: 20 mL/min/kg

Q: Which results are given for Cc1cc(C)c2c(n1)sc1c(N3CC4(COC4)C3)ncnc12?
A: %max [1, 6]: 84%; Kp [3]: 4.47; predicted hepatic clearance [4]: 63 mL/min/kg; predicted hepatic clearance [5]: 18 mL/min/kg

Q: Which %max [1, 6] does the source give for Cc1cc(C)c2c(n1)sc1c(C3CCN(C(=O)C4(C)CC4)CC3)ncnc12 here?
A: The %max was 72%.

Q: What about the EC50 ([2]; read-out: EC50) of the same compound?
A: Its EC50 is 0.234 µM.

Q: What about the Kp [3] of the same compound?
A: The Kp was 0.54.

Q: And the predicted hepatic clearance [4]?
A: Its predicted hepatic clearance is 59 mL/min/kg.

Q: And the predicted hepatic clearance [5]?
A: The predicted hepatic clearance was 11 mL/min/kg.

Q: Which %max [1, 6] does the source give for Cc1cc(C)c2c(n1)sc1c(NCc3ccc(C(C)(C)O)cc3)nccc12 here?
A: The %max was 101%.

Q: And the Kp [3]?
A: Its Kp is 2.27.

Q: What about the predicted hepatic clearance [4] of the same compound?
A: Its predicted hepatic clearance is 58 mL/min/kg.

Q: What about the predicted hepatic clearance [5] of the same compound?
A: The predicted hepatic clearance was 15 mL/min/kg.

Q: Which %max [1, 6] does the source give for Cc1cc(C)c2c(n1)sc1c(NCc3ccc(C(C)(C)O)cc3F)ncnc12 here?
A: The %max was 74%.

Q: And the EC50 ([2]; read-out: EC50)?
A: Its EC50 is 2.32 µM.

Q: What does the source list for Cc1cc(C)c2c(n1)sc1c(N3CCCC3)ncnc12?
A: %max [1, 6]: 67%; Kp [3]: 5.36; predicted hepatic clearance [4]: 68 mL/min/kg; predicted hepatic clearance [5]: 18 mL/min/kg

Q: With Cc1cc(C)c2c(n1)sc1c(C)ncnc12 as the compound, how does the %max [1, 6] read?
A: The %max was 58%.

Q: With COCC1CN(c2ncnc3c2sc2nc(C)cc(C)c23)C1 as the compound, how does the %max [1, 6] read?
A: Its %max is 50%.
